Test results: ChEMBL document CHEMBL4138183, “Diselaginellin B, an Unusual Dimeric Molecule from Selaginella pulvinata, Inhibited Metastasis and Induced Apoptosis of SMMC-7721 Human Hepatocellular Carcinoma Cells” (J Nat Prod, 2017)
The source made the active and inactive calls. The rule behind the calls is not given here.

What was measured:
SMMC-7721 [1] = assay: Cytotoxicity against human SMMC7721 cells assessed as reduction in cell viability after 48 hrs by MTT assay; type: functional, cell-based; details: SMMC-7721, 48 h
Outline: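 MTT viability: 5 × 10^4 cells/well seeded, cultured overnight, treated with graded concentrations 48 h; MTT (5 mg/mL stock) added 4 h, formazan dissolved in DMSO, absorbance read at 490 nm.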

SMMC-7721 [2] = assay: Induction of apoptosis in human SMMC7721 cells after 48 hrs by Annexin-V-FITC/propidium iodide staining based flow cytometric method; type: functional, cell-based
SMMC-7721 [3] = assay: Cell cycle arrest in human SMMC7721 cells assessed as increase in G1 population at 2.5 to 5 uM after 48 hrs by propidium iodide staining based flow cytometric method; type: functional
Outline: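 Cells exposed 48 h to 2.5 or 5 μM, PBS-washed, fixed in 70% ethanol at 4 °C overnight, centrifuged, RNase treated 37 °C 30 min, then PI stained 30 min in dark; G1/S/G2 distribution by flow cytometry; means ± SD, n = 3.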

SMMC-7721 [4] = assay: Induction of apoptosis in human SMMC7721 cells assessed as live cells at 2.5 uM after 48 hrs by Annexin-V-FITC/propidium iodide staining based flow cytometric method (reference value: 95.75%); type: functional
SMMC-7721 [5] = assay: Induction of apoptosis in human SMMC7721 cells assessed as early apoptotic cells at 2.5 uM after 48 hrs by Annexin-V-FITC/propidium iodide staining based flow cytometric method (reference value: 2.27%); type: functional
SMMC-7721 [6] = assay: Induction of apoptosis in human SMMC7721 cells assessed as late apoptotic cells at 2.5 uM after 48 hrs by Annexin-V-FITC/propidium iodide staining based flow cytometric method (reference value: 1.17%); type: functional
SMMC-7721 [7] = assay: Induction of apoptosis in human SMMC7721 cells assessed as necrotic cells at 2.5 uM after 48 hrs by Annexin-V-FITC/propidium iodide staining based flow cytometric method (reference value: 0.82%); type: functional
SMMC-7721 [8] = assay: Induction of apoptosis in human SMMC7721 cells assessed as live cells at 5 uM after 48 hrs by Annexin-V-FITC/propidium iodide staining based flow cytometric method (reference value: 95.75%); type: functional
SMMC-7721 [9] = assay: Induction of apoptosis in human SMMC7721 cells assessed as early apoptotic cells at 5 uM after 48 hrs by Annexin-V-FITC/propidium iodide staining based flow cytometric method (reference value: 2.27%); type: functional
SMMC-7721 [10] = assay: Induction of apoptosis in human SMMC7721 cells assessed as late apoptotic cells at 5 uM after 48 hrs by Annexin-V-FITC/propidium iodide staining based flow cytometric method (reference value: 1.17%); type: functional
SMMC-7721 [11] = assay: Induction of apoptosis in human SMMC7721 cells assessed as necrotic cells at 5 uM after 48 hrs by Annexin-V-FITC/propidium iodide staining based flow cytometric method (reference value: 0.82%); type: functional
SMMC-7721 [12] = assay: Induction of apoptosis in human SMMC7721 cells assessed as live cells at 10 uM after 48 hrs by Annexin-V-FITC/propidium iodide staining based flow cytometric method (reference value: 95.75%); type: functional
SMMC-7721 [13] = assay: Induction of apoptosis in human SMMC7721 cells assessed as early apoptotic cells at 10 uM after 48 hrs by Annexin-V-FITC/propidium iodide staining based flow cytometric method (reference value: 2.27%); type: functional
SMMC-7721 [14] = assay: Induction of apoptosis in human SMMC7721 cells assessed as late apoptotic cells at 10 uM after 48 hrs by Annexin-V-FITC/propidium iodide staining based flow cytometric method (reference value: 1.17%); type: functional
SMMC-7721 [15] = assay: Induction of apoptosis in human SMMC7721 cells assessed as necrotic cells at 10 uM after 48 hrs by Annexin-V-FITC/propidium iodide staining based flow cytometric method (reference value: 0.82%); type: functional
SMMC-7721 [16] = assay: Antimetastatic activity against human SMMC7721 cells assessed as reduction in cell invasion at 0.5 uM after 48 hrs using crystal violet staining by matrigel based fluorescence microscopic analysis relative to control; type: functional
Outline: (§1)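 Transwell invasion: filter (8 μm pore) coated with matrigel for 2 h at 37 °C; 2 × 10^4 cells seeded in serum-free RPMI on upper surface with test agent 48 h; 10% FBS medium in lower chamber. Non-invaded cells swabbed off; invaded cells crystal violet stained, counted in five random fields by fluorescence microscopy. Paclitaxel 100 nM positive control; means ± SD, n = 3.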

SMMC-7721 [17] = assay: Antimetastatic activity against human SMMC7721 cells assessed as reduction in cell invasion at 1 uM after 48 hrs using crystal violet staining by matrigel based fluorescence microscopic analysis relative to control; type: functional; outline: as §1
SMMC-7721 [18] = assay: Antimetastatic activity against human SMMC7721 cells assessed as reduction in cell invasion at 2 uM after 48 hrs using crystal violet staining by matrigel based fluorescence microscopic analysis relative to control; type: functional; outline: as §1
SMMC-7721 [19] = assay: Antimetastatic activity against human SMMC7721 cells assessed as reduction in cell migration at 0.5 to 2 uM after 48 hrs by crystal violet staining based fluorescence microscopic analysis; type: functional
Outline: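 Migration through uncoated Transwell filter (8 μm pore): 2 × 10^4 cells in serum-free RPMI on upper side, treated 0.5, 1 or 2 μM for 48 h; lower chamber 10% FBS medium. Upper-surface cells removed by swab; underside cells crystal violet stained and scored in five random fields under fluorescence microscope. Paclitaxel 100 nM positive control; n = 3.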

SMMC-7721 [20] = assay: Down regulation of COX1 mRNA expression in human SMMC7721 cells at 8 uM by RT-qPCR analysis; type: functional, cell-based
Outline: (§2)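 Cells exposed to 8 μM; target mRNA quantified by RT-qPCR normalized to actin; means ± SD, n = 3.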

SMMC-7721 [21] = assay: Down regulation of COX2 mRNA expression in human SMMC7721 cells at 8 uM by RT-qPCR analysis; type: functional, cell-based; outline: as §2
SMMC-7721 [22] = assay: Down regulation of NNMT mRNA expression in human SMMC7721 cells at 8 uM by RT-qPCR analysis; type: functional, cell-based; outline: as §2
SMMC-7721 [23] = assay: Down regulation of TSPAN8 mRNA expression in human SMMC7721 cells at 8 uM by RT-qPCR analysis; type: functional, cell-based; outline: as §2
SMMC-7721 [24] = assay: Down regulation of CEACAM7 mRNA expression in human SMMC7721 cells at 8 uM by RT-qPCR analysis; type: functional, cell-based; outline: as §2
SMMC-7721 [25] = assay: Down regulation of MAGP2 mRNA expression in human SMMC7721 cells at 8 uM by RT-qPCR analysis; type: functional, cell-based; outline: as §2
SMMC-7721 [26] = assay: Upregulation of DLD mRNA expression in human SMMC7721 cells at 8 uM by RT-qPCR analysis; type: functional, cell-based; outline: as §2

## O=C1C=CC(=C(c2ccc(O)cc2)c2c(-c3ccc(O)cc3)ccc(CO)c2C#Cc2ccc(OCc3ccc(-c4ccc(O)cc4)c(C(=C4C=CC(=O)C=C4)c4ccc(O)cc4)c3C#Cc3ccc(O)cc3)cc2)C=C1
SMMC-7721 [1]
  IC50: 9 µM
SMMC-7721 [2]
  Activity: Dose-dependent effect
SMMC-7721 [3]
  Activity: Active
SMMC-7721 [4]
  Activity: 82.58%
SMMC-7721 [5]
  Activity: 5.4%
SMMC-7721 [6]
  Activity: 11.13%
SMMC-7721 [7]
  Activity: 0.89%
SMMC-7721 [8]
  Activity: 58.59%
SMMC-7721 [9]
  Activity: 7.57%
SMMC-7721 [10]
  Activity: 32.3%
SMMC-7721 [11]
  Activity: 1.54%
SMMC-7721 [12]
  Activity: 47.83%
SMMC-7721 [13]
  Activity: 21.22%
SMMC-7721 [14]
  Activity: 29.8%
SMMC-7721 [15]
  Activity: 1.15%
SMMC-7721 [16]
  fold change (FC): 0.53
SMMC-7721 [17]
  fold change (FC): 0.42
SMMC-7721 [18]
  fold change (FC): 0.39
SMMC-7721 [19]
  Activity: Active
SMMC-7721 [20]
  Activity: Active
SMMC-7721 [21]
  Activity: Active
SMMC-7721 [22]
  Activity: Active
SMMC-7721 [23]
  Activity: Active
SMMC-7721 [24]
  Activity: Active
SMMC-7721 [25]
  Activity: Active
SMMC-7721 [26]
  Activity: Active
